Assay outcomes deposited in PubChem by several laboratories.
Compounds with a hit are over-represented: about 1.2% of the library has one in this group of screens.
p47phox inh – inhibitors of human p47phox binding | p47phox/p22phox peptide binding, fluorescence polarization, 2 h | inhibition, % at 24.7 µM | 220,000 compounds, 0.53% hits | AID 1274;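 active = inhibition above about 30%, limit read from the data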;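 note: 0% = p47phox with labelled peptide and 100% = labelled peptide alone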
Target sequence (P14598 whole entry, looked up): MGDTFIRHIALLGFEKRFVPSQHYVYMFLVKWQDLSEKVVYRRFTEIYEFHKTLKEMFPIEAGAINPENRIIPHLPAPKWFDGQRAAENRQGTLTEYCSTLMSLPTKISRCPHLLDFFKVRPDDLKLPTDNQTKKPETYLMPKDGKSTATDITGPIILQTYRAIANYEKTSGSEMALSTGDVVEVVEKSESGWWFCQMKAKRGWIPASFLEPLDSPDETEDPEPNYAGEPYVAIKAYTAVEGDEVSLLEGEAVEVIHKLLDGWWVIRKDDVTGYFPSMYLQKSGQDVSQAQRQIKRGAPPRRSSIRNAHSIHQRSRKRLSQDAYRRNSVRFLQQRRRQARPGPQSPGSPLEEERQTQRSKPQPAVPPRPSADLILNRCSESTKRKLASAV
PMI act satM6P – activators of human phosphomannose isomerase at near-saturating mannose 6-phosphate. 190,000 compounds, 0.34% hits. P34949. coupled PMI enzyme assay, resazurin fluorescence, 20 min; hits give high values; 1 = untreated enzyme, 0 = substrate-free blank. activation factor at 20 µM;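 active = activation factor of 2 or more at 20 µM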
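Technique: Diaphorase-driven resazurin-to-resorufin fluorescence, excitation 544, emission 590 nm | Assay system: Human PMI in coupled enzyme assay | Times: Enzyme reaction with compound 20 min at room temperature | Medium: HEPES-buffered pH 7.4 with magnesium and detergent | Reagent: Mannose-6-phosphate 1.0 mM (near-saturating) plus 0.22 mM NADP+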
PMI act – activators of human phosphomannose isomerase; P34949; purified human PMI, coupled resazurin fluorescence, 20 min; hits give high values; 1 = vehicle control, 0 substrate-free wells; activation factor at 20 µM; 190,000 compounds, 0.005% hits;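 active = activation factor of 2 or more at 20 µM, relative to plate controls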
Diaph act CS – counter-screen for diaphorase-based assays: diaphorase activators and chemical reducers | activation factor at 20 µM | 190,000 compounds, 0.005% hits | Diaphorase/resazurin coupled assay, resorufin fluorescence, 16 min; hits give high values; 1 = vehicle wells, 0 = NADH-free wells;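 active = diaphorase activity raised at least twofold by the compound at 20 µM; inactive = activation factor below 2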
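test system = bacterial diaphorase enzyme (C. kluyveri) | quantity = enzyme 0.07 U/mL final | reagent = NADH substrate 0.114 mM plus resazurin dye 0.1 mM, final | incubation = 16 min enzyme reaction, ambient temperature | buffer or medium = HEPES pH 7.4 buffer with MgCl2 and Tween 20 | signal = fluorescence of resorufin, 544 nm excitation, 590 nm emission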
DTT redox prof – compounds producing H2O2 with reducing agent – biochemical, NIH compound library profiling, artefact control for MLSCN library redox annotation, primary screen; DTT-dependent redox cycling H2O2, phenol red/HRP absorbance; 100% = 100 µM peroxide control, 0% = buffer; 200,000 compounds, 0.03% hits; activation, % at 10 µM; AID 878;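 active = activation of at least 50% relative to the plate's high and low controls in the primary single-dose screen; inactive = activation below 50%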;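 note: compound incubated with DTT at 0.8 mM final as the reducing agent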
HMGR II inh – inhibitors of class II HMG-CoA reductase from Enterococcus faecalis; purified E. faecalis HMGR, NADPH absorbance 340 nm kinetic; inhibition, % at 10 µM; 190,000 compounds, 0.41% hits;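 active = inhibition above a set limit, the median over all tested compounds plus 3 SD, cut at about 9.5% in these data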;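 note: enzyme runs in reverse so mevalonate oxidation gives rising NADPH absorbance; 0% = complete reaction with DMSO and 100% = background rate lacking mevalonate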
The depositor's hits bear a star; nt = no result shown.

SMILES	p47phox inh	PMI act satM6P	PMI act	Diaph act CS	DTT redox prof	HMGR II inh
CN(C)c1ccc(/C=N/NC(=O)c2sccc2-n2cccc2)cc1	-12	1	1	0.9	-1	-1
COc1ccc(S(=O)(=O)N(C)C)cc1NC(=O)CSc1nnc(-c2cccnc2)o1	2	0.9	0.8	0.8	0	13*
Nc1ccc(-c2nc3nc(N)nc(N)c3nc2-c2ccc(N)cc2)cc1	3	nt	nt	nt	nt	nt
COc1ccc(SN=C2C(C)=CC(=O)C=C2C)cc1	38*	0.8	0.9	0.8	0	-3
Cc1ccccc1NC(=O)Cn1c(CCC(=O)O)ccc1-c1cccs1	-9	0.9	1	1	0	19*
C/C(=N/Nc1ccc(F)cc1)c1ccc(Cl)s1	-2	2.3*	1.4	0.8	0	-1
N=c1c2c(-c3ccccc3)c(-c3ccccc3)n(Cc3ccco3)c2ncn1CCCN1CCOCC1	-11	1	1	1	1	11*
CCOc1cc(/C=N/Nc2cccc(C(=O)O)c2)ccc1OCC(=O)N1CCCCC1	-17	2.3*	1.7	0.9	0	-2
CCc1ccc2nc(N3C(=O)C(O)=C(C(=O)c4ccco4)C3c3cccs3)sc2c1 (stereo not given)	-64	1.2	1.2	0.7	3	-7
COC(=O)/C=C1/S/C(=N/N=C/c2ccc(N(C)C)cc2)NC1=O	-48	1	0.9	0.9	0	5
COC(=O)c1cccc(Cn2nnc3ccccc3c2=O)c1	114*	0.9	0.9	0.9	2	-1
CC(=O)c1ccc(N2C(=O)C3C(C2=O)C(C(=O)c2ccc(Cl)cc2)N2CCCC32)cc1 (stereo not given)	-28	2*	1.6	0.9	0	-8
O=C(CNC(=O)c1ccc(S(=O)(=O)N2CCCC2)cc1)N/N=C/c1ccc(Cl)cc1	-1	0.9	0.8	0.9	0	16*
COc1ccc(CNC[C@@H](CCCCN(C)Cc2ccc(OC)cc2)N2C[C@H](c3ccccc3)N(CCc3ccc(Cl)c(Cl)c3)C(=O)C2=O)cc1	50*	1	1.1	2.2*	0	5
CC(C)NC(=O)CSc1nc(N)c(NC(=O)c2ccco2)c(=O)[nH]1	9	1.1	1.1	1	-3	-4
Fc1cccc(C2NN=C(c3ccccc3)S2)c1 (stereo not given)	-7	1.6	1.3	0.9	-1	-3
c1ccc(CCNc2ccccc2)cc1	nt	0.9	1.1	0.9	nt	nt
COc1cc(C2NC(=S)NC(c3ccccc3)=C2C(C)=O)cc(Cl)c1OCC(=O)O (stereo not given)	-21	1.2	1	1	2	-3
O=[N+]([O-])c1ccc(N2CCCCCC2)c(S(=O)(=O)N2CCCCC2)c1	-12	1	0.9	0.8	3	1
COc1ccc(C2NN=C(c3ccc(C)cc3)S2)cc1OC (stereo not given)	-15	2.9*	1.8	0.9	0	-1
CC(=O)N[C@@H](C)C(=O)OC(C)C(=O)Nc1cccc([N+](=O)[O-])c1 (stereo not given in full)	-1	1	1	1	0	-4
COc1cc(-c2noc(-c3ccccc3C(=O)NCc3ccco3)n2)cc(OC)c1OC	42*	0.9	0.9	0.8	-3	-2
Cc1ccc(S(=O)(=O)N2CCN(C(=O)C3CCN(C(=O)c4ccccc4C)CC3)CC2)cc1C	-4	0.9	1	0.9	-2	-5
Cc1cc(N2CCN(c3nc(-c4ccc([N+](=O)[O-])cc4)cs3)CC2)c2ccccc2n1	-12	1	1	1	0	14*
CCOC(=O)c1ccc(-c2ccc(/C=N/NC(=O)CN(c3cccc(C)c3)S(C)(=O)=O)o2)cc1	31*	1	0.9	1	2	0
Cc1cc2cccc(C)c2nc1SCC(=O)NNC(=O)c1ccco1	4	1	1	0.9	0	14*
O=C(O)c1ccccc1C(=O)NNc1ccc(Cl)cc1Cl	-3	2.7*	1.7	1	0	1
CCOC(=O)Cn1c(C)[n+](CC(=O)c2ccccc2)c2ccccc21	-4	nt	nt	nt	nt	nt
Cc1ccc(C(=O)NC2(C(Cl)Cl)N=C(c3ccccc3)N=C2N)cc1 (stereo not given)	-8	1	1	0.9	-2	9.7*
COCCNc1nnnc2c1sc1nc(N3CCOCC3)c3c(c12)CCCC3	-6	1	0.9	0.7	0	0
